The values that follow come from ChEMBL document CHEMBL4177526, “Discovery and structure activity relationship of the first potent cryptosporidium FIKK kinase inhibitor” (Bioorg Med Chem, 2017).

Active and inactive are the calls of the source. No cut-off for these calls is given here.

By IC50 is commonly meant the point on the concentration scale where inhibition reaches its midpoint. In general, inhibition refers to the change of the read-out against control, counted positive when it falls. By ΔTm is commonly meant the change in melting temperature against a reference sample. As a reminder, the EC50 is the concentration that produces a half-maximal response. A word on the efflux ratio: it is a quotient of directional permeabilities that is used to spot active efflux.

Data set [1] in a line: Inhibition of Cryptosporidium parvum CDPK1 using PLARTLSVAGLPGKK peptide as substrate by NADH coupled LDH-PK ATPase assay. In short, it runs like this:
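NADH-coupled LDH-PK ATPase read-out with 1.2 nM recombinant CpCDPK1, 0.25 mM ATP, 0.1 mM Syntide 2.0 peptide and 2 mM CaCl2. Inhibitors were made as 10 mM DMSO stocks and tested in 2-fold serial dilutions. IC50 is the average of triplicate experiments.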

Data set [2] can be described thus: Inhibition of recombinant Cryptosporidium parvum FIKK using RRRAPSFYRK peptide as substrate by NADH coupled LDH-PK ATPase assay.
The target of data set [3] is Mitogen-activated protein kinase kinase kinase kinase 4 (Homo sapiens) (UniProt O95819). Description: Inhibition of human MAP4K4 at 1 uM relative to control.
A short description of data set [4]: Inhibition of Cryptosporidium parvum Iowa II ser/Thr protein kinase FIKK.
Data set [5] can be described thus: Inhibition of Cryptosporidium parvum CDPK6.
The subject of data set [6] is Cryptosporidium parvum Iowa II. Description: Inhibition of Cryptosporidium parvum Iowa II glycogen synthase kinase assessed as change in melting temperature by DSLS method.
The target of data set [7] is Calcium-dependent protein kinase 2 (Cryptosporidium parvum) (UniProt Q6S4V9). Description: Inhibition of Cryptosporidium parvum calcium-dependent protein kinase 2 assessed as change in melting temperature by DSLS method.
Data set [8] addresses Cgd5_820 protein (Cryptosporidium parvum) (UniProt F0X4H1). Description: Inhibition of Cryptosporidium parvum calcium/calmodulin dependent protein kinase with a kinase domain and 4 calmodulin like EF hands assessed as change in melting temperature by DSLS method.
Data set [9] has as its target Calcium-dependent protein kinase 2 (Cryptosporidium parvum, UniProt Q6S4V9). The data set is described as follows: Inhibition of Cryptosporidium parvum calcium-dependent protein kinase 2.
In data set [10] the target is Calcium/calmodulin-dependent protein kinase with a kinase domain and 4 calmodulin like EF hands (Cryptosporidium parvum (strain Iowa II), UniProt Q5CYL9). Description: Inhibition of Cryptosporidium parvum Iowa II calcium/calmodulin-dependent protein kinase with a kinase domain and 4 calmodulin like EF hands.
Data set [11] in a line: Inhibition of Cryptosporidium parvum Iowa II serine/threonine-protein kinase Nek2.
In data set [12] the target is Mitogen-activated protein kinase (Cryptosporidium parvum (strain Iowa II)) (UniProt A3FQ79). The data set is described as follows: Inhibition of Cryptosporidium parvum Iowa II mitogen-activated protein kinase assessed as change in melting temperature by DSLS method.
For data set [13], the target named is Mitogen-activated protein kinase (Cryptosporidium parvum (strain Iowa II), UniProt A3FQ79). The data set is described as follows: Inhibition of Cryptosporidium parvum Iowa II mitogen-activated protein kinase.
The target in data set [14] is Calcium/calmodulin-dependent protein kinase with a kinase domain and 2 calmodulin-like EF hands (Cryptosporidium parvum (strain Iowa II)) (UniProt Q5CZ29). Description: Inhibition of Cryptosporidium parvum Iowa II calcium/calmodulin-dependent protein kinase with a kinase domain and 2 calmodulin-like EF hands assessed as change in melting temperature by DSLS method.

Another data set concerns the target Cgd5_820 protein (Cryptosporidium parvum, UniProt F0X4H1). The data set is described as follows: Inhibition of Cryptosporidium parvum calcium/calmodulin dependent protein kinase with a kinase domain and 4 calmodulin like EF hands.
Data set [15] can be described thus: Inhibition of Cryptosporidium parvum Iowa II glycogen synthase kinase.
Data set [16] concerns Cryptosporidium parvum Iowa II. The data set is described as follows: Inhibition of Cryptosporidium parvum Iowa II cyclin-dependent kinase 3 assessed as change in melting temperature by DSLS method.
Data set [17] is described as follows: Ratio of EC50 for antiparasitic activity against Cryptosporidium parvum Iowa oocysts infected in human HCT8 cells to IC50 for Cryptosporidium parvum CDPK1. It counts as functional.
Data set [18] is described as follows: Ratio of EC50 for antiparasitic activity against Cryptosporidium parvum Iowa oocysts infected in human HCT8 cells to IC50 for recombinant Cryptosporidium parvum FIKK. Format: functional, cell-based.
The test system of data set [19] is Cryptosporidium parvum. The data set is described as follows: Inhibition of Cryptosporidium parvum CDPK1 assessed as increase in thermal stabilization.
Data set [20] relates to Cryptosporidium parvum. The data set is described as follows: Inhibition of recombinant Cryptosporidium parvum FIKK assessed as change in melting temperature at 50 uM by differential static light scattering method.
Data set [21] has as its target Mitogen-activated protein kinase 14 (Homo sapiens) (UniProt Q16539). The data set is described as follows: Inhibition of human p38alpha at 1 uM relative to control.
Data set [22] can be described thus: Inhibition of Cryptosporidium parvum Iowa II calcium/calmodulin-dependent protein kinase.
Data set [23] is described as follows: Inhibition of Cryptosporidium parvum Iowa II cyclin-dependent kinase 3.
Data set [24] has as its target Vascular endothelial growth factor receptor 2 (Homo sapiens) (UniProt P35968). Description: Inhibition of human KDR at 100 nM relative to control.
The target is the same in data set [25]. The data set is described as follows: Inhibition of human KDR at 1 uM relative to control.
Data set [26] has as its system Cryptosporidium parvum Iowa II. Description: Inhibition of Cryptosporidium parvum Iowa II calcium/calmodulin-dependent protein kinase assessed as change in melting temperature by DSLS method.
Data set [27] deals with Cryptosporidium parvum. Description: Inhibition of Cryptosporidium parvum CDPK6 assessed as change in melting temperature by DSLS method.
For data set [28], the system named is Cryptosporidium parvum Iowa II. The data set is described as follows: Inhibition of Cryptosporidium parvum Iowa II Serine/threonine-protein kinase Nek2 assessed as change in melting temperature by DSLS method.
Data set [29] deals with Cell division control protein 28, putative (Cryptosporidium parvum (strain Iowa II), UniProt A3FPL9). Description: Inhibition of Cryptosporidium parvum Iowa II cell division control protein 28.
Data set [30] concerns Cryptosporidium parvum. Description: Antiparasitic activity against Cryptosporidium parvum Iowa oocysts infected in human HCT8 cells pretreated prior to infection measured after 48 hrs by fluorescein labeled Vicia villosa lectin/Hoechst 33258 staining based epifluorescence microscopic analysis. Format: functional, organism-based. The gist of the method:
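HCT-8 cells grown in RPMI-1640 with 10% heat-inactivated FBS and penicillin. Three-fold compound dilutions in culture medium were added to confluent cells before about 5500 excysted C. parvum Iowa oocysts per well. After 48 h, cells were fixed with 4% paraformaldehyde and permeabilized. Vacuoles were stained with fluorescein-Vicia villosa lectin (1.33 µg/mL, 1 h, 37 °C) and nuclei with Hoechst 33258, then imaged by epifluorescence microscopy.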

The target of data set [31] is Cell division control protein 28, putative (Cryptosporidium parvum (strain Iowa II)) (UniProt A3FPL9). Description: Inhibition of Cryptosporidium parvum Iowa II cell division control protein 28 assessed as change in melting temperature by DSLS method.
The target of data set [32] is Calcium/calmodulin-dependent protein kinase with a kinase domain and 4 calmodulin like EF hands (Cryptosporidium parvum (strain Iowa II)) (UniProt Q5CYL9). The data set is described as follows: Inhibition of Cryptosporidium parvum Iowa II calcium/calmodulin-dependent protein kinase with a kinase domain and 4 calmodulin like EF hands assessed as change in melting temperature by DSLS method.

Data set [33] has as its target Calcium/calmodulin-dependent protein kinase with a kinase domain and 2 calmodulin-like EF hands (Cryptosporidium parvum (strain Iowa II), UniProt Q5CZ29). Description: Inhibition of Cryptosporidium parvum Iowa II calcium/calmodulin-dependent protein kinase with a kinase domain and 2 calmodulin-like EF hands.
Data set [34] is described as follows: Permeability in human Caco2 cells. Particulars: Caco-2, read-out: permeability. Format: ADME, cell-based.
The nature of data set [35]: Efflux ratio of permeability in human Caco2 cells. It counts as ADME, cell-based. The settings on record: Caco-2.
The subject of data set [36] is Cryptosporidium parvum. The data set is described as follows: Antiparasitic activity against Cryptosporidium parvum isolate AUCP-1 sporozoites infected in human HCT8 cells treated for 24 hrs followed by compound washout and supplemented with fresh medium containing compound at 24 intervals. It counts as functional, organism-based. Particulars: isolate AUCP-1, HCT-8, 24 h.

Setting [37] is: Cryptosporidium parvum, Iowa, HCT-8, read-out: EC50.

Vascular endothelial growth factor receptor 2 (Homo sapiens), sequence (P35968 whole entry): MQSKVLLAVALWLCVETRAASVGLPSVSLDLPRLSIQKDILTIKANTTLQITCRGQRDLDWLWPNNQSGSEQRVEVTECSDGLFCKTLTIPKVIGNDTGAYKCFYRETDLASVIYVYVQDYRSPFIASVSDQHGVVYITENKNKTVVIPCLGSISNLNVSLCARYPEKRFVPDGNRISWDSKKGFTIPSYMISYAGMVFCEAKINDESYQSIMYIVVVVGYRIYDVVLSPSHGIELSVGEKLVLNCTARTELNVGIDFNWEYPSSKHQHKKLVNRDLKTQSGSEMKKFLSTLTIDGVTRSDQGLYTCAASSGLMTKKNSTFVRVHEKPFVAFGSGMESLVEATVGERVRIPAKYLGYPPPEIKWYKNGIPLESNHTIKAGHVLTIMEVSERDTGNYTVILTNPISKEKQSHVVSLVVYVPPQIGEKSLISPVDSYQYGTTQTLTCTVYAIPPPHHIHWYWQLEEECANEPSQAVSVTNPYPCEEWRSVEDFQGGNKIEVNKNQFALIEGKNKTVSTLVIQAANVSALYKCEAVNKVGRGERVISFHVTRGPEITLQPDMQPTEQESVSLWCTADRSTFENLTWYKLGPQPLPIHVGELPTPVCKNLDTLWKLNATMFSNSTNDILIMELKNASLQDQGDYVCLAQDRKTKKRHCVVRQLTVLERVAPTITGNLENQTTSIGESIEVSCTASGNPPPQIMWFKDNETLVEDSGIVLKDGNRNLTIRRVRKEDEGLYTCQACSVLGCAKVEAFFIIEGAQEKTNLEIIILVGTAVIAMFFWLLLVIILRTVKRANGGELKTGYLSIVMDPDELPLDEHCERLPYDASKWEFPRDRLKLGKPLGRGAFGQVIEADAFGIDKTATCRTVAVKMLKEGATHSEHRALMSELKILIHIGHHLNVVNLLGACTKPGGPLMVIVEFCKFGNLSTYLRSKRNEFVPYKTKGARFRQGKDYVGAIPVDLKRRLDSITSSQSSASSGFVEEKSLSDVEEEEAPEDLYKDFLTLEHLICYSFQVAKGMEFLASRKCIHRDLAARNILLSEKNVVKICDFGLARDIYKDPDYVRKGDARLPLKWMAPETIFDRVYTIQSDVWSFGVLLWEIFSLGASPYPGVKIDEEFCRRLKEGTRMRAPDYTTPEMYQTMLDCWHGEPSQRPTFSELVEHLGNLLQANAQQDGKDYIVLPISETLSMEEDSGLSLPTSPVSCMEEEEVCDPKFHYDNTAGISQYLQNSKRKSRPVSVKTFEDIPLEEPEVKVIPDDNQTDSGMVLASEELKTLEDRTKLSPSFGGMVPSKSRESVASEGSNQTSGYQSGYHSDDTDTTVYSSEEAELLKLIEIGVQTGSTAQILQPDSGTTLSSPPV
Calcium/calmodulin-dependent protein kinase with a kinase domain and 2 calmodulin-like EF hands (Cryptosporidium parvum (strain Iowa II)), sequence (Q5CZ29 as listed by the source): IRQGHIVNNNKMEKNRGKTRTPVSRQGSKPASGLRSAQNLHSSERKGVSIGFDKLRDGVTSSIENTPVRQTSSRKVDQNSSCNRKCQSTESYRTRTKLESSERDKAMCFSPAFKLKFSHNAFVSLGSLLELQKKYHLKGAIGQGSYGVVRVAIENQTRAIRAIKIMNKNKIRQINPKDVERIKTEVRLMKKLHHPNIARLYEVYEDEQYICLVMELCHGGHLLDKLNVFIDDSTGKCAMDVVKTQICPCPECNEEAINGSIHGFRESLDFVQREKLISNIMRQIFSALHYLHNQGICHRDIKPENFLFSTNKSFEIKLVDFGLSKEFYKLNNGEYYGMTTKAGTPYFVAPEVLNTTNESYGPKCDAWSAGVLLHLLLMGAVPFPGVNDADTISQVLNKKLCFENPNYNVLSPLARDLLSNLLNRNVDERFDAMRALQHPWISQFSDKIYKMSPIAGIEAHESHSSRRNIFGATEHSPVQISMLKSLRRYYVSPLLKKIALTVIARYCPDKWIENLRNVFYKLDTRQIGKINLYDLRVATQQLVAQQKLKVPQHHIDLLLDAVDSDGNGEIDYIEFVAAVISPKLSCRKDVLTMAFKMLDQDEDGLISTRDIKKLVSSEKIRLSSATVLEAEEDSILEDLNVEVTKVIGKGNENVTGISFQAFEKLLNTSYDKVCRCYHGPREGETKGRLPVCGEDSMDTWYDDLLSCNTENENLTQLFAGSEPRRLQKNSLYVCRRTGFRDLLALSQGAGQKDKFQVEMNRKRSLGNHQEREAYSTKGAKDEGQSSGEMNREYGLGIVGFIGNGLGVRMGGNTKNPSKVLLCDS
Calcium/calmodulin-dependent protein kinase with a kinase domain and 2 calmodulin-like EF hands, sequence (Q5CZ29 whole entry, the tested form may be a part): as the sequence (Q5CZ29 as listed by the source) above
Mitogen-activated protein kinase 14 (Homo sapiens), sequence (Q16539 whole entry): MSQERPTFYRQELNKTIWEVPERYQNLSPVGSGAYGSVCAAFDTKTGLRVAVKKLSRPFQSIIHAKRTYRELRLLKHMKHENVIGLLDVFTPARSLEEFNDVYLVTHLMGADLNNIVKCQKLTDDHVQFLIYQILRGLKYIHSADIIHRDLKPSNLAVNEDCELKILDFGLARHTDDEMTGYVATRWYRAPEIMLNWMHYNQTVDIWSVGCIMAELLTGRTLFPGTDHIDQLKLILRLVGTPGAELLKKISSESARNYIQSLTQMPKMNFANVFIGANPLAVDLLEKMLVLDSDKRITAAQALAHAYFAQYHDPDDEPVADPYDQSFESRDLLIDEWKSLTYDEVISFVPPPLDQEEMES
Cell division control protein 28, putative, sequence (A3FPL9 whole entry): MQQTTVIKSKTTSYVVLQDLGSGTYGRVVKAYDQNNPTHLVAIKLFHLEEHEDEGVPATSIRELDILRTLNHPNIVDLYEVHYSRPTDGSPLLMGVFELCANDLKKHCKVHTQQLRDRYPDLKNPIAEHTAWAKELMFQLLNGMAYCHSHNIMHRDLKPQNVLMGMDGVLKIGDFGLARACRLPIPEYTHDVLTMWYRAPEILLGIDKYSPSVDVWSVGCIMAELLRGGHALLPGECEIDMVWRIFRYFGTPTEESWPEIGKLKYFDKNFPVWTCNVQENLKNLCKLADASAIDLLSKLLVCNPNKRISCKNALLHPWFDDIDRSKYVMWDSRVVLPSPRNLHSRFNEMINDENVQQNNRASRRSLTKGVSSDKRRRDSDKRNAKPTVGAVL
Cell division control protein 28, putative (Cryptosporidium parvum (strain Iowa II)), sequence (A3FPL9 as listed by the source): as the sequence (A3FPL9 whole entry) above
Cgd5_820 protein (Cryptosporidium parvum), sequence (F0X4H1 as listed by the source): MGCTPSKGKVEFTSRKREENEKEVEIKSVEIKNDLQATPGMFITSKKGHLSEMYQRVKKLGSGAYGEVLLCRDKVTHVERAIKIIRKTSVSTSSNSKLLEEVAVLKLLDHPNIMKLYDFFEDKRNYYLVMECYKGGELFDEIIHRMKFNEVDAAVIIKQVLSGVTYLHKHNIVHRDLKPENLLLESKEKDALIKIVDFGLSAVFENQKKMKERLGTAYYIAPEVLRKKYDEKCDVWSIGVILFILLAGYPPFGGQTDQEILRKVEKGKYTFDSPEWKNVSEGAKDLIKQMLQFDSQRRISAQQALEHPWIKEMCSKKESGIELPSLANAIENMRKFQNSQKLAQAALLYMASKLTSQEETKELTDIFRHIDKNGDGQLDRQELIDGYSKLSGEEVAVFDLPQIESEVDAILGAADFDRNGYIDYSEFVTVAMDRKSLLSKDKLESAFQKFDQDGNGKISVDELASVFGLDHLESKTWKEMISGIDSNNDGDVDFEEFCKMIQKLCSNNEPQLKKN

Turning to `CC(=O)Nc1nc(-c2cccc(Cl)c2)c(-c2ccc3ncccc3n2)s1`, the IC50 was 330 nM in data set [1] and > 10000 nM in data set [2].

With `CNc1nc(-c2cccc(Cl)c2)c(-c2ccc3ncccc3n2)s1`, the half-inhibitory concentration (IC50) in [1] stood at 1510 nM; in data set [2], 3600 nM.

`Nc1nc(-c2cccc(Cl)c2)c(-c2ccc3ncccc3n2)s1` [GW780159X]: the inhibition in data set [3] was determined as 60%; in data set [21] it was 50%; in data set [24], 33%; in data set [25] it was 67%. The 50% inhibitory concentration (IC50) in data set [4] was 3 nM; in [5], > 10000 nM; in [9] it was > 10000 nM; in data set [10], > 10000 nM; in data set [11], > 10000 nM; in data set [1] it was 84 nM. Besides, the IC50 was > 10000 nM in data set [13]; > 10000 nM at Cgd5_820 protein; > 10000 nM in [15]; > 10000 nM in [22]; > 10000 nM in data set [23]; 3 nM in data set [2]. Also, the IC50 in data set [29] and in data set [33] was > 10000 nM throughout. Besides, the ΔTm in [6], in data set [7], in [8], in data set [12], in [14] and in [16] was < 2 °C in each case. Also, the ΔTm is 5.1 °C in the data set on Cryptosporidium parvum [20]; < 2 °C in data set [26]; < 2 °C with Cryptosporidium parvum [27]; < 2 °C in [28]; < 2 °C in data set [31]; < 2 °C in data set [32]. The Ratio in data set [17] turned out to be 66; in data set [18] it was 1840. Further, in the data set on Cryptosporidium parvum [19], the inhibition entry was “Active”. Further, the EC50 in the data set on Cryptosporidium parvum [30] (setting [37]) was determined as 5500 nM.

Regarding `Nc1nc(-c2cccc(F)c2)c(-c2ccc3ncccc3n2)s1`, the Papp in data set [34] stood at 16 ×10⁻⁶ cm/s. In addition, the IC50 amounted to 210 nM in data set [1] and 220 nM in [2]. For the same compound, the Ratio in data set [17] and in [18] was 6 throughout. The ΔTm with Cryptosporidium parvum [20] was found to be 4.9 °C. In data set [35], the efflux ratio was < 1. In addition, the EC50 with Cryptosporidium parvum [30] (setting [37]) amounted to 1300 nM.

As for `COc1cccc(-c2nc(N)sc2-c2ccc3ncccc3n2)c1`, the IC50 turned out to be 260 nM in data set [1] and 180 nM in data set [2].

Consider `Nc1nc(-c2cc(Cl)cc(Cl)c2)c(-c2ccc3ncccc3n2)s1`, for which the IC50 in data set [1] was 3500 nM; in data set [2] it was > 10000 nM. In addition, the EC50 entry with Cryptosporidium parvum [30] is listed as “Not Active”.

As to `COc1ccc(-c2nc(N)sc2-c2ccc3ncccc3n2)cc1`, the IC50 in data set [1] was 2600 nM; in data set [2] it was > 10000 nM. Also, the ΔTm with Cryptosporidium parvum [20] was found to be 0.4 °C.

On to `Nc1nc(-c2cccc(C(F)(F)F)c2)c(-c2ccc3ncccc3n2)s1`, for which the IC50 in data set [1] is 350 nM; in data set [2], 1200 nM.

With `Nc1nc(-c2ccc(F)c(Cl)c2)c(-c2ccc3ncccc3n2)s1`, the IC50 in [1] amounted to 450 nM; in data set [2] it was 25 nM. Moreover, the ΔTm with Cryptosporidium parvum [20] came out at 3.6 °C.

Consider `Nc1nc(-c2ccc(Cl)cc2)c(-c2ccc3ncccc3n2)s1`, for which the values for the IC50 in data set [1] and in data set [2] were 375 nM and 3260 nM, respectively.

Consider `Cc1ccnc2ccc(-c3sc(N)nc3-c3ccc(F)c(Cl)c3)nc12`, for which the values for the IC50 in [1] and in data set [2] were 400 nM and > 10000 nM, respectively.

As to `Nc1nc(-c2ccc(F)cc2)c(-c2ccc3ncccc3n2)s1` [GW785804X], the IC50 in data set [1] and in data set [2] was 220 nM each time. Moreover, the ΔTm in the data set on Cryptosporidium parvum [20] came out at 4.7 °C.

For the compound `CC(C)(C)n1nc(-c2cccc3ccccc23)c2c(N)ncnc21`, the EC50 in the data set with Cryptosporidium parvum [36] came to 2560 nM; with Cryptosporidium parvum [30] (setting [37]) it was 4100 nM. The Ratio in [17] came to 1.

With `Nc1nc(-c2ccccc2)c(-c2ccc3ncccc3n2)s1`, the IC50 in [1] stood at 190 nM; in [2], 42 nM. The ΔTm with Cryptosporidium parvum [20] stood at 4.2 °C.

Consider `Nc1nc(-c2ccc(Cl)c(Cl)c2)c(-c2ccc3ncccc3n2)s1`, for which the IC50 in data set [1] is > 10000 nM; in data set [2], 750 nM.

`CC(C)c1cccc(-c2nc(N)sc2-c2ccc3ncccc3n2)c1`: the IC50 in data set [1] and in data set [2] was > 10000 nM throughout. Besides, the ΔTm in the data set with Cryptosporidium parvum [20] is 1 °C.

For the compound `Cc1cc(-c2nc(N)sc2-c2ccc3ncccc3n2)ccc1F`, the IC50 in data set [1] amounted to 73 nM; in data set [2], 140 nM.

As for `CCc1cccc(-c2nc(N)sc2-c2ccc3ncccc3n2)c1`, the IC50 in [1] is 74 nM; in data set [2], > 10000 nM.

For the compound `Cc1ccc(-c2nc(N)sc2-c2ccc3ncccc3n2)cc1C`, the IC50 in data set [1] came out at 19 nM; in data set [2] it was 2900 nM. Moreover, the results for the Ratio in [17] and in data set [18] were 204 and 1.3, respectively. Moreover, the ΔTm in the data set with Cryptosporidium parvum [20] was found to be 0.82 °C. The EC50 in the data set on Cryptosporidium parvum [30] (setting [37]) came out at 3900 nM.

Regarding `N#Cc1cccc(-c2nc(N)sc2-c2ccc3ncccc3n2)c1`, the IC50 in [1] came to 1500 nM; in data set [2] it was 4100 nM.
